# Assay results from ChEMBL document CHEMBL2390927, “Design, synthesis and antimicrobial evaluation of novel benzimidazole type of Fluconazole analogues and their synergistic effects with Chloromycin, Norfloxacin and Fluconazole” (2013).
# What was measured:
# Escherichia coli = experiment: Antibacterial activity against Escherichia coli JM109 after 24 hrs by two-fold serial dilution method; format: functional; conditions: JM109, 24 h
# Staphylococcus aureus [1] = experiment: Antibacterial activity against methicillin-resistant Staphylococcus aureus N315 after 24 hrs by two-fold serial dilution method; format: functional; conditions: N315, 24 h
# Saccharomyces cerevisiae = experiment: Antifungal activity against Saccharomyces cerevisiae after 24 hrs by two-fold serial dilution method; format: functional
# Procedure, shortened: (§1)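 Spore suspension in sterile distilled water from one-day-old cultures on Sabouraud agar, final 1–5 × 10³ spore mL⁻¹. Compound stocks diluted in sterile RPMI 1640 as two-fold serial dilutions in microdilution plates. MIC is the lowest concentration completely inhibiting growth. Growth monitored visually and spectrophotometrically, in triplicate.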
# Bacillus subtilis = experiment: Antibacterial activity against Bacillus subtilis ATCC 21216 after 24 hrs by two-fold serial dilution method; format: functional; conditions: ATCC 21216, 24 h
# Procedure, shortened: (§2)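 MIC taken as the lowest concentration giving complete growth inhibition, by standard two-fold serial dilution in 96-well plates following NCCLS. Stocks in DMSO, diluted in Mueller–Hinton broth. Inoculum adjusted with sterile saline to 1 × 10⁵ CFU. DMSO with inoculum and no drug served as solvent control. Growth read visually and spectrophotometrically, in triplicate.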
# Micrococcus luteus = experiment: Antibacterial activity against Micrococcus luteus ATCC 4698 after 24 hrs by two-fold serial dilution method; format: functional; conditions: ATCC 4698, 24 h; procedure, shortened: as §2
# Bacillus = experiment: Antibacterial activity against Bacillus proteus ATCC 13315 after 24 hrs by two-fold serial dilution method; format: functional; conditions: ATCC 13315, 24 h; procedure, shortened: as §2
# Candida albicans = experiment: Antifungal activity against Candida albicans ATCC 76615 after 24 hrs by two-fold serial dilution method; format: functional; conditions: ATCC 76615, 24 h; procedure, shortened: as §1
# Candida = experiment: Antifungal activity against Candida mycoderma after 24 hrs by two-fold serial dilution method; format: functional; procedure, shortened: as §1
# Cyberlindnera jadinii = experiment: Antifungal activity against Candida utilis after 24 hrs by two-fold serial dilution method; format: functional; conditions: Williopsis jadinii; procedure, shortened: as §1
# Salmonella typhi = experiment: Antibacterial activity against Bacillus typhi after 24 hrs by two-fold serial dilution method; format: functional, Salmonella enterica subsp. enterica serovar Typhi; conditions: Salmonella enterica
# Procedure, shortened: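 Two-fold serial dilution in 96-well plates following NCCLS; compounds dissolved in DMSO as stocks, then diluted in Mueller-Hinton broth; bacterial suspension adjusted with sterile saline to 1 × 10⁵ CFU; MIC taken as lowest concentration completely inhibiting growth, monitored visually and spectrophotometrically; DMSO-plus-inoculum well as solvent control; triplicate.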
# Pseudomonas aeruginosa = experiment: Antibacterial activity against Pseudomonas aeruginosa ATCC 27853 after 24 hrs by two-fold serial dilution method; format: functional; conditions: ATCC 27853, 24 h; procedure, shortened: as §2
# Aspergillus flavus = experiment: Antifungal activity against Aspergillus flavus after 24 hrs by two-fold serial dilution method; format: functional; procedure, shortened: as §1
# Staphylococcus aureus [2] = experiment: Antibacterial activity against Staphylococcus aureus ATCC 6538 after 24 hrs by two-fold serial dilution method; format: functional; conditions: ATCC 6538, 24 h
Compound,MIC (Escherichia coli),MIC (Staphylococcus aureus [1]),MIC (Saccharomyces cerevisiae),MIC (Bacillus subtilis),MIC (Micrococcus luteus),MIC (Bacillus),MIC (Candida albicans),MIC (Candida),MIC (Cyberlindnera jadinii),MIC (Salmonella typhi),MIC (Pseudomonas aeruginosa),MIC (Aspergillus flavus),MIC (Staphylococcus aureus [2])
Fc1ccc(CN(Cc2nc3ccccc3[nH]2)c2ccc(Cl)cc2Cl)c(F)c1,64 µg/mL,64 µg/mL,32 µg/mL,16 µg/mL,128 µg/mL,16 µg/mL,32 µg/mL,32 µg/mL,64 µg/mL,32 µg/mL,128 µg/mL,64 µg/mL,64 µg/mL
FC(F)(F)c1cc(N(Cc2nc3ccccc3[nH]2)Cc2ccc(Cl)cc2Cl)cc(C(F)(F)F)c1,64 µg/mL,64 µg/mL,32 µg/mL,64 µg/mL,128 µg/mL,32 µg/mL,64 µg/mL,64 µg/mL,64 µg/mL,64 µg/mL,128 µg/mL,64 µg/mL,64 µg/mL
Cc1cc(=O)oc2cc(OCCCCCCN(Cc3nc4ccccc4[nH]3)c3ccc(F)cc3)ccc12,128 µg/mL,128 µg/mL,32 µg/mL,16 µg/mL,128 µg/mL,64 µg/mL,16 µg/mL,32 µg/mL,16 µg/mL,64 µg/mL,16 µg/mL,32 µg/mL,32 µg/mL
CC(=O)c1cc2ccc(OCc3ccc(CN(Cc4nc5ccccc5[nH]4)c4ccc(C)cc4)cc3)cc2oc1=O,128 µg/mL,64 µg/mL,32 µg/mL,64 µg/mL,128 µg/mL,256 µg/mL,64 µg/mL,128 µg/mL,64 µg/mL,128 µg/mL,128 µg/mL,64 µg/mL,128 µg/mL
Fc1ccccc1N(CCCCn1c2ccccc2c2ccccc21)Cc1nc2ccccc2[nH]1,128 µg/mL,128 µg/mL,64 µg/mL,64 µg/mL,128 µg/mL,64 µg/mL,32 µg/mL,64 µg/mL,32 µg/mL,128 µg/mL,64 µg/mL,64 µg/mL,64 µg/mL
Fc1ccccc1N(Cc1ccc(Cl)c(Cl)c1)Cc1nc2ccccc2[nH]1,32 µg/mL,128 µg/mL,64 µg/mL,32 µg/mL,128 µg/mL,64 µg/mL,32 µg/mL,32 µg/mL,32 µg/mL,128 µg/mL,64 µg/mL,64 µg/mL,64 µg/mL
FC(F)(F)c1cccc(N(Cc2nc3ccccc3[nH]2)Cc2ccc(Cl)cc2Cl)c1,64 µg/mL,32 µg/mL,32 µg/mL,64 µg/mL,32 µg/mL,64 µg/mL,64 µg/mL,32 µg/mL,32 µg/mL,32 µg/mL,32 µg/mL,64 µg/mL,32 µg/mL
Fc1ccc(N(Cc2nc3ccccc3[nH]2)Cc2ccc(Cl)cc2Cl)cc1,128 µg/mL,64 µg/mL,64 µg/mL,64 µg/mL,64 µg/mL,32 µg/mL,32 µg/mL,64 µg/mL,32 µg/mL,64 µg/mL,64 µg/mL,64 µg/mL,32 µg/mL
Cc1ccc(N(Cc2nc3ccccc3[nH]2)Cc2ccccc2Cl)cc1,32 µg/mL,128 µg/mL,64 µg/mL,64 µg/mL,128 µg/mL,32 µg/mL,32 µg/mL,32 µg/mL,32 µg/mL,64 µg/mL,32 µg/mL,32 µg/mL,64 µg/mL
Cc1ccc(N(Cc2cccc(Cl)c2)Cc2nc3ccccc3[nH]2)cc1,32 µg/mL,128 µg/mL,64 µg/mL,64 µg/mL,128 µg/mL,128 µg/mL,32 µg/mL,32 µg/mL,32 µg/mL,16 µg/mL,32 µg/mL,64 µg/mL,32 µg/mL
